Test results reported in ChEMBL document CHEMBL1124898, “Novel agents effective against solid tumors: the diarylsulfonylureas. Synthesis, activities, and analysis of quantitative structure-activity relationships” (J Med Chem, 1990).
Converted amounts (≈) assume the structure as drawn.

Columns and labels:
[1] = tested on: CCRF-CEM; assay: Concentration required to inhibit growth of CCRF-CEM cells in culture for 72 hr to 50% of control growth; assay type: functional, cell-based; conditions: Homo sapiens
[2] = Antitumor activity in vivo against the 6C3HED lymphosarcoma dosed for 8 days at 150 mg/kg; conditions: Mus musculus, 192 h
[3] = Antitumor activity in vivo against the 6C3HED lymphosarcoma dosed for 10 days at 150 mg/kg; assay type: functional; conditions: Mus musculus, 192 h, in the assay text read “dosed for 8 days” for “dosed for 10 days”
In short: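 Tumor fragments (about 1–2 mm) implanted sc via trochar into a subaxillary site of syngeneic mice (C3H, C57BL/6, Balb/C or DBA/2) or Holtz rats. Groups were 7–10 randomized animals. Compound was suspended in 2.5% Emulphor in 0.9% saline and given orally by gavage or ip, usually from the day after implantation. Tumor volume versus untreated controls was measured one day after the final dose and reported as % inhibition. Scoring bands: +++ 95–100%, ++ 80–94%.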

[4] = Antitumor activity in vivo against the 6C3HED lymphosarcoma, dosed for 8 days at 300 mg/kg; conditions: Mus musculus, 192 h
[5] = tested on: Rattus norvegicus; assay: Hypoglycemic activity expressed as (Maximum reduction in blood glucose in mg/dL relative to predosing glucose level)/(time in hours at which maximum reduction occurred); assay type: functional
In short: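 Fed male Sprague-Dawley rats (175–200 g), four per compound, received a single oral gavage dose of 200 mg/kg suspended in 5% acacia. Tail blood was sampled before dosing and at 1, 2, 3 and 5 h, and glucose was measured by glucose oxidase/peroxidase colorimetry. Each rat served as its own control. Value = maximum fall from predose glucose (mg/dL) divided by the hour at which that maximum occurred.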

| Compound | IC50 [1] | inhibition in vivo at 150 mg/kg [2] | inhibition in vivo at 150 mg/kg [3] | inhibition in vivo at 300 mg/kg [4] | Ratio [5] |
| --- | --- | --- | --- | --- | --- |
| CCc1ccc(S(=O)(=O)NC(=O)Nc2ccc(Cl)cc2)cc1 | 7.5 µg/mL (≈ 22.1 µM) | 100% |  |  |  |
| O=C(Nc1ccc(Cl)c(Cl)c1)NS(=O)(=O)c1ccccc1 | 1.5 µg/mL (≈ 4.35 µM) | 100% |  |  |  |
| O=C(Nc1ccc(C(F)(F)F)cc1)NS(=O)(=O)c1cccc(C(F)(F)F)c1 | 15.6 µg/mL (≈ 37.8 µM) |  | 39% |  |  |
| O=C(Nc1ccc(Cl)c(Cl)c1)NS(=O)(=O)c1ccc(Cl)cc1 | 9.9 µg/mL (≈ 26.1 µM) |  | 85% |  |  |
| O=C(Nc1ccc(Br)cc1)NS(=O)(=O)c1ccccc1 | 7.1 µg/mL (≈ 20 µM) |  | 82% |  |  |
| Cc1ccc(S(=O)(=O)NC(=O)Sc2ccc(Cl)cc2)cc1 | 0.9 µg/mL (≈ 2.63 µM) |  | 33% |  |  |
| O=C(Nc1ccc(Cl)cc1)NS(=O)(=O)c1ccc(F)cc1 | 6.3 µg/mL (≈ 19.2 µM) |  | 79% |  |  |
| Cc1ccccc1S(=O)(=O)NC(=O)Nc1ccc(C(F)(F)F)cc1 | 13.7 µg/mL (≈ 38.2 µM) |  | 67% |  |  |
| COc1ccc(S(=O)(=O)NC(=O)Nc2ccc(Br)cc2)cc1 | 14.3 µg/mL (≈ 37.1 µM) |  | 99% |  |  |
| O=C(Nc1ccc(C(F)(F)F)cc1)NS(=O)(=O)c1ccccc1 | 6 µg/mL (≈ 17.4 µM) |  | 81% |  |  |
| COc1ccc(S(=O)(=O)NC(=O)Nc2ccc(Cl)cc2)cc1 | 12.6 µg/mL (≈ 37 µM) | 100% |  |  |  |
| O=C(Nc1ccc(Cl)cc1)NS(=O)(=O)c1cccc(Cl)c1 | 9 µg/mL (≈ 26.1 µM) |  | 98% |  |  |
| Cc1ccc(S(=O)(=O)NC(=O)Nc2cc(Cl)c(Cl)c(Cl)c2)cc1 | > 20 µg/mL |  |  | 44% | 0 |
| O=C(Nc1ccc(Cl)cc1)NS(=O)(=O)c1ccc(Cl)c(Cl)c1 | 14.2 µg/mL (≈ 37.4 µM) | 100% |  |  |  |
| Cc1cccc(S(=O)(=O)NC(=O)Nc2ccc(Cl)cc2)c1 | 4.3 µg/mL (≈ 13.2 µM) | 100% |  |  |  |
| O=C(Nc1ccc(Br)cc1)NS(=O)(=O)c1ccc(Br)cc1 | 14.1 µg/mL (≈ 32.5 µM) | 100% |  |  |  |
| COc1ccc(S(=O)(=O)NC(=O)Nc2ccc(C(F)(F)F)cc2)cc1 | 8 µg/mL (≈ 21.4 µM) | 100% |  |  |  |
| O=C(Nc1ccc(C(F)(F)F)cc1)NS(=O)(=O)c1ccc(Cl)c(Cl)c1 | 15.5 µg/mL (≈ 37.5 µM) |  | 85% |  |  |
| O=C(Nc1ccc(Cl)cc1)NS(=O)(=O)c1ccccc1 | 3.8 µg/mL (≈ 12.2 µM) | 100% |  |  |  |
| CCOC(=O)c1ccc(NC(=O)NS(=O)(=O)c2ccc(C)cc2)cc1 | > 20 µg/mL |  |  | 12% |  |
| COC(=O)c1ccc(S(=O)(=O)NC(=O)Nc2ccc(C(F)(F)F)cc2)cc1 | 2.6 µg/mL (≈ 6.46 µM) |  | 0% |  |  |
| Cc1ccc(S(=O)(=O)NC(=O)Nc2ccccc2Cl)cc1 | > 20 µg/mL |  |  | 1% |  |
| O=C(Nc1ccc(C(F)(F)F)cc1)NS(=O)(=O)c1ccc(Cl)cc1 | 5.8 µg/mL (≈ 15.3 µM) |  | 94% |  | 0 |
| Cc1ccc(S(=O)(=O)NC(=O)Nc2ccc(Cl)cc2Cl)cc1 | > 20 µg/mL |  |  | 39% |  |

| Compound | IC50 [1] | inhibition in vivo at 150 mg/kg [2] | inhibition in vivo at 150 mg/kg [3] | inhibition in vivo at 300 mg/kg [4] | Ratio [5] |
| --- | --- | --- | --- | --- | --- |
| Cc1ccc(S(=O)(=O)NC(=O)Nc2cccc(Cl)c2)cc1 | > 20 µg/mL |  |  | 13% |  |
| Cc1ccc(S(=O)(=O)NC(=O)Nc2ccc3c(c2)C(=O)CC3)cc1 | > 20 µg/mL |  |  | 0% |  |
| CC(=O)Nc1ccc(S(=O)(=O)NC(=O)Nc2ccc(C(F)(F)F)cc2)cc1 | > 20 µg/mL |  |  | 22% |  |
| Cc1ccc(S(=O)(=O)NC(=O)Nc2ccc(Cl)c(C(F)(F)F)c2)cc1 | 18.6 µg/mL (≈ 47.4 µM) |  |  | 18% |  |
| CCCCOC(=O)c1ccc(NC(=O)NS(=O)(=O)c2ccc(C)cc2)cc1 | > 20 µg/mL |  |  | 0% |  |
| O=C(Nc1ccc(Cl)c(Cl)c1)NS(=O)(=O)c1ccc2c(c1)CCC2 | 9.1 µg/mL (≈ 23.6 µM) |  |  | 97% |  |
| O=C(Nc1ccc(Cl)cc1)NS(=O)(=O)c1ccc(CO)cc1 | > 20 µg/mL |  |  | 15% |  |
| O=C(NCCc1ccccc1)NS(=O)(=O)c1ccc2c(c1)CCC2 | > 20 µg/mL |  |  | 0% |  |
| Cc1ccc(S(=O)(=O)NC(=O)N(C)c2ccc(Cl)cc2)cc1 | > 20 µg/mL |  |  | 30% |  |
| O=C(Nc1ccc(Cl)cc1)NS(=O)(=O)c1ccc2ccccc2c1 | 11.2 µg/mL (≈ 31 µM) |  |  | 100% | 0 |
| O=C(Nc1ccc(C(F)(F)F)cc1)NS(=O)(=O)c1ccc2c(c1)CCC2 | 12 µg/mL (≈ 31.2 µM) |  |  | 71% |  |
| O=C(Nc1ccc(Cl)cc1)NS(=O)(=O)c1cccnc1 | 7.1 µg/mL (≈ 22.8 µM) |  |  | 3% |  |
| CCCOc1cccc(NC(=O)NS(=O)(=O)c2ccc(C)cc2)c1 | > 20 µg/mL |  |  | 0% |  |
| Cc1ccc(S(=O)(=O)NC(=O)Nc2ccc(Cl)cc2C(F)(F)F)cc1 | > 20 µg/mL |  |  | 24% |  |
| O=C(Nc1ccc(Cl)cc1)NS(=O)(=O)c1ccc2c(c1)OCCO2 | 13.5 µg/mL (≈ 36.6 µM) |  |  | 49% |  |
| CCCc1ccc(S(=O)(=O)NC(=O)Nc2ccc(Cl)cc2)cc1 | 13.8 µg/mL (≈ 39.1 µM) |  |  | 79% |  |
| Cc1ccc(S(=O)(=O)NC(=O)Nc2ccc(Cl)c([N+](=O)[O-])c2)cc1 | 15.8 µg/mL (≈ 42.7 µM) |  |  | 30% |  |
| Cc1ccc(S(=O)(=O)NC(=O)Nc2cc(F)cc(F)c2)cc1 | > 20 µg/mL |  |  | 52% |  |
| N#Cc1cccc(S(=O)(=O)NC(=O)Nc2ccc(Cl)cc2)c1 | 13.1 µg/mL (≈ 39 µM) |  |  | 19% |  |
| Cc1ccc(S(=O)(=O)NC(=O)Nc2ccc(Br)cc2)cc1 | 8.2 µg/mL (≈ 22.2 µM) | 100% |  |  |  |
| Cc1ccc(S(=O)(=O)NC(=O)Nc2ccc(OC(F)(F)F)cc2)cc1 | 18.4 µg/mL (≈ 49.2 µM) |  |  | 17% |  |
| Cc1ccc(S(=O)(=O)NC(=O)Nc2ccc(I)cc2)cc1 | 19.6 µg/mL (≈ 47.1 µM) |  | 76% |  |  |
| CCCCc1ccc(NC(=O)NS(=O)(=O)c2ccc(C)cc2)cc1 | 19.7 µg/mL (≈ 56.9 µM) |  |  | 8% |  |
